SIRT5 block: inhibitors of human sirtuin-5 desuccinylase; Q9NXA8; Purified SirT5, succinyl-peptide AMC, trypsin-coupled fluorescence; inhibition, % at 15 µM; hit rate 1.1% among 330,000; in the data active = inhibition above about 15%
S100A4 inh HTS: S100A4-myosin IIA interaction inhibition; hit rate 0.14% among 360,000; S100A4/TAMRA-MyoIIA peptide fluorescence polarization; P26447; inhibition, % at 10.7 µM;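 active = mean inhibition of at least 70% across replicates, with every replicate also reaching that level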
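Material: S100A4 monomer protein / Buffer or medium: 50 mM HEPES pH 7.2, 10 mM CaCl2, 100 mM KCl / Times: 5 min incubation before reading / Benchmarks: neutral control DMSO, positive control TFP / Reagent: labelled myosin peptide probe, 5 nM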
ERAP1 HTS inh: inhibitors of human ERAP1 aminopeptidase. Q9NZ08. recombinant ERAP1, Leu-AMC fluorescence, 60 min. inhibition, % at 10.7 µM. hit rate 0.15% among 340,000. AID 652197;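 active = mean replicate inhibition of at least 30%, or all replicates individually reaching that 30% level; inactive = mean below 30% and not every replicate reaching it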;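 also: 0% = neutral control wells and 100% = L-leucinethiol positive control wells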
Ecoli rRNA inh: inhibitors of bacterial rRNA selective over humanized ribosomes; E. coli WT GFP vs humanized-ribosome RFP mutants, fluorescence, 24 h; hits give low values; DMSO median 0, no signal -100; GFP signal change (wild-type ribosome), % (no concentration beside the values); hit rate 1.6% among 350,000;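 active = significant combined selectivity score with lowered wild-type GFP, culture density cut under 30%, mutant RFP and density less affected; inactive = any of these conditions unmet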
F508del corr: CFTR F508del correction in bronchial cells; activity (quench increase), % at 7.58 µM; hit rate 0.36% among 350,000; CFBE cells, YFP halide quenching; stimulated with forskolin plus potentiator P3; % fluorescence drop versus neutral controls;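 active = mean added fluorescence quench of at least 8% versus neutral control, with both replicates also reaching 8%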;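 also: cells transiently co-express mutant CFTR-F508del with the halide-sensitive YFP; corrector assay measuring rescue of mutant channel to the surface after 24 h compound exposure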
Active calls of the source: *; . = no result shown. Sampled rows, rich in hits. Any-hit rate of the full collection: about 3.1%.

SMILES	SIRT5 block	S100A4 inh HTS	ERAP1 HTS inh	Ecoli rRNA inh	F508del corr
CN(C)CC(=O)N1[C@H](CO)[C@@H](c2ccccc2)C12CN(C(=O)C1CCCC1)C2	19*	14	1	-2	-1
C[C@H](NC(=O)C[C@H]1CC[C@H]2[C@@H](COC[C@@H](O)CN2C(=O)Nc2cccc(F)c2)O1)c1ccccc1	-4	-8	1	-18	0
COc1ccc(C(=O)C2CCCN(S(=O)(=O)C(C)C)C2)c(C)c1 (stereo not given)	25*	8	2	-13	-2
CO[C@@H]1CC[C@H]2CCN(C)C(=O)[C@H](C)N(C)C(=O)c3cc(C#N)ccc3OC[C@@H]1O2	-5	3	-2	5	.
O=C(CC(C(=O)O)c1ccc(Cl)cc1)c1ccc(Br)cc1 (stereo not given)	17*	0	-2	-1	2
Cc1noc(C)c1S(=O)(=O)Nc1ccc2c(c1)CC(=O)N([C@H](C)CO)C[C@H](C)[C@@H](CN(C)C(=O)NC1CCCCC1)O2	-5	5	1	1	-1
Cc1ccc(S(=O)(=O)N2CCC(C)CC2)c([N+](=O)[O-])c1	5	18	-2	-25*	-2
CC(=O)c1sc2nc(-c3ccccc3)cc(C)c2c1N	1	-8	-2	14	0
O=C(CNC(=S)N(Cc1ccccc1)Cc1ccccc1F)NCCc1ccccc1	0	2	-4	-24	1
COc1ccccc1CN1CC2(C1)[C@@H](c1ccccc1)[C@@H](CO)N2Cc1ccccc1	.	.	.	1	.
c1ccc(-c2nccc(-c3ccc4c(c3)OCO4)n2)cc1	5	-4	3	-2	-1
CCN(Cc1nc2cc(Cl)ccc2c(=O)[nH]1)C(=O)c1cc(C2CC2)nn1-c1ccccc1	1	0	-1	-29	3
COCCNC(=O)/C(C#N)=C/c1cc(C)n(C2CCCCC2)c1C	16*	4	7	-30	1
CC12CCC(/C(=C/NNc3ccc([N+](=O)[O-])cc3[N+](=O)[O-])C1=O)C2(C)C (stereo not given)	-1	-1	4	-23*	-4
O=C(CN1C(=O)/C(=C/c2cccc(Cl)c2)SC1=S)NC1C=CS(=O)(=O)C1 (stereo not given)	5	-8	2	5	-2
O=C(COC(=O)c1c2c(nc3ccccc13)/C(=C\c1cccs1)CCC2)Nc1ccccc1	3	-2	1	2	-1
Nc1cc(Cl)nc(N/N=C/c2c(O)ccc3ccccc23)n1	1	2	1	-20*	1
CC(=NNC(=O)c1ccncc1)c1ccccc1O	0	-4	3	-30*	7
C[C@H](CO)N1C[C@H](C)[C@H](CN(C)C(=O)c2ccc3c(c2)OCO3)Oc2cc(/C=C/c3ccccc3)ccc2S1(=O)=O	29*	0	-4	-2	-1
Cc1ccc(S(=O)(=O)N(C)C[C@@H]2Oc3ccc(NC(=O)Nc4ccccc4)cc3C(=O)N([C@H](C)CO)C[C@@H]2C)cc1	0	-1	-5	1	2
O=C(NCC[C@H]1CC[C@H](NC(=O)c2ccccc2F)[C@H](CO)O1)c1ccc2c(c1)OCO2	5	-3	-1	6	-5
Cc1ccc(S(=O)(=O)Nc2ccc3c(c2)CC(=O)N([C@@H](C)CO)C[C@@H](C)[C@H](CN(C)C(=O)Nc2ccc(F)cc2)O3)cc1	-1	-2	1	-1	-1
O=C(Cc1ccccn1)N[C@H]1CC[C@@H](CCNC(=O)c2cc(Cl)cc(Cl)c2)O[C@@H]1CO	-1	-1	0	-1	0
CCOC(=O)CNC(=S)N(Cc1ccccc1)Cc1ccccc1F	-1	-2	11	-34*	-1
Cc1ccc(S(=O)(=O)CNC(=S)c2ccc3ccccc3c2)cc1	-3	-1	0	-24*	2
SMILES	SIRT5 block	S100A4 inh HTS	ERAP1 HTS inh	Ecoli rRNA inh	F508del corr
C[C@@H]1CCCCO[C@@H](CN(C)S(=O)(=O)c2cn(C)cn2)[C@@H](C)CN([C@H](C)CO)C(=O)c2cc(NC(=O)CCC(F)(F)F)ccc2O1	-2	-13	0	2	0
C[C@H](CO)N1C[C@H](C)[C@@H](CN(C)C(=O)Nc2ccc(F)cc2)OCc2ccccc2-c2c(n(C)c3ccccc23)C1=O	15*	-2	0	0	-1
O=C(Nc1cccc(Cl)c1)c1ccc(S(=O)(=O)NCC2CCCO2)cc1 (stereo not given)	-1	2	-5	-21*	-1
Cc1cc(Cl)ccc1NC(=S)NC(C)(C)C	.	25	-1	-35*	1
Cc1cccc(OCCNC(=O)c2ccc(Cl)c(S(=O)(=O)NCc3cccnc3)c2)c1	-3	-1	0	-9	14*
CN(CCCC(=O)Nc1ccc(Br)cc1F)S(=O)(=O)c1ccccc1	-4	-3	-2	-22*	1
O=C(CCNC(=O)c1ccccc1Cl)Nc1nc2ccccc2[nH]1	-3	3	3	6	1
CCOC(=O)C(NC(C)=O)(Nc1ccc(S(=O)(=O)Nc2ncccn2)cc1)C(F)(F)F (stereo not given)	19*	-3	2	15	1
CN(Cc1ccccc1)C(c1ccnc2ccccc12)c1nnnn1-c1ccc2c(c1)OCCO2 (stereo not given)	39*	-7	0	-4	-2
CC1=NC(=O)C(N=Nc2cccc(C(=O)O)c2)N1c1ccccc1 (stereo not given)	3	7	23	-31*	0
O=C(NCC[C@@H]1CC[C@H](NC(=O)Nc2cc(F)ccc2F)[C@H](CO)O1)Nc1ccc(Cl)cc1	-6	17	-5	-48	-2
C[C@@H]1CN([C@@H](C)CO)C(=O)c2cc(C3=CCCC3)cnc2O[C@H]1CN(C)C(=O)c1ccncc1	2	-32	0	-1	1
CCc1noc(C)c1C(=O)NNC(=O)COc1ccc(C)c(C)c1	-7	-17	7	-4	-1
CC1CN(S(=O)(=O)c2ccc(C(=O)Nc3ccccc3F)cc2)CC(C)O1 (stereo not given)	1	-2	1	2	9.1*
CCCNC(=O)N1C[C@H](C)[C@@H](OC)CN(C)C(=O)c2ccc(NC(C)=O)cc2OC[C@@H]1C	-4	3	0	.	1

Source: PubChem BioAssay
